According to ChEMBL document CHEMBL3875227, “Electrophilic Helical Peptides That Bond Covalently, Irreversibly, and Selectively in a Protein-Protein Interaction Site” (ACS Med Chem Lett, 2017):
Active and inactive are the calls of the source. No cut-off for these calls is given here.

How the values were obtained:
[1] = biological target: T1, Bcl-2-related protein A1 (Homo sapiens) (UniProt Q16548); test: Binding affinity to recombinant human C-terminal His6-tagged Bcl2A1 (1 to 152 residues) expressed in Escherichia coli assessed as adduct formation at 25 uM measured after 5 hrs by LC-MS analysis
T1 sequence (whole entry): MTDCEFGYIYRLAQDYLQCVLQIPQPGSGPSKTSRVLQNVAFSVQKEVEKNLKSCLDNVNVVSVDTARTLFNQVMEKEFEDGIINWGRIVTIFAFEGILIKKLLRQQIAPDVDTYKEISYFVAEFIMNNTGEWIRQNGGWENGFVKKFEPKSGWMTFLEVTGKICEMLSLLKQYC
In short: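 Bcl2A1 (5 μM) reacted with electrophilic peptide (25 μM) at pH 7.2 for 5 h. Protein adducts analysed by mass spectrometry.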

[2] = Metabolic stability in human serum at 25 uM measured up to 6 hrs; format: ADME
[3] = biological target: T2, Bcl-2-related protein A1 (Homo sapiens, UniProt Q16548); test: Inhibition of FITC-betaA-DIIRNIARHLAQVGDSMRSI-NH2 binding to recombinant human Bcl2A1 (1 to 152 residues) BH3 binding site expressed in Escherichia coli measured after 2 hrs by fluorescence polarization assay; settings: for Ki: read-out: Ki(app)
T2 sequence (Q16548 whole entry): T1 sequence (whole entry)
In short: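 Competitive fluorescence polarization: Bcl2A1 (15 nM) with FITC-Bid tracer (5 nM), protein/tracer 3:1 to keep fluorescence measurable, exposed to increasing peptide concentrations for 2 h. IC50 read from inhibition curves; apparent Ki derived from it.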

[4] = biological target: T1, Bcl-2-related protein A1 (Homo sapiens); test: Binding affinity to Bcl2A1 in human U937 cells assessed as Bcl2A1 modification at 5 to 50 uM measured after overnight incubation by Western blot analysis; format: cell-based; settings: U-937
In short: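 Live U937 cells incubated with peptide for 24 h at 37 °C, then lysed. Covalent Bcl2A1 modification detected by Western blot.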

[5] = biological target: T1, Bcl-2-related protein A1 (Homo sapiens); test: Reversible inhibition of FITC-betaA-DIIRNIARHLAQVGDSMRSI-NH2 binding to recombinant human Bcl2A1 (1 to 152 residues) BH3 binding site expressed in Escherichia coli preincubated for 1 hr with 2 fold diluted Bcl2A1 prior to FITC-betaA-DIIRNIARHLAQVGDSMRSI-NH2 addition measured every minute over 3.5 hrs by fluorescence polarization assay
In short: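 Bcl2A1 2-fold serially diluted (250 to 0.25 nM), preincubated 1 h with peptide at several protein/peptide ratios. FITC-Bid (5 nM) then added and fluorescence polarization recorded as titration binding curves. Buffer in place of peptide as control.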

[6] = biological target: T1, Bcl-2-related protein A1 (Homo sapiens); test: Binding affinity to Bcl2A1 (unknown origin) overexpressed in human HeLa cells at 50 uM measured after 24 hrs by Western blot analysis; format: cell-based
[7] = Cellular uptake in human U937 cells at 10 uM measured after 4 hrs by flow cytometry; format: ADME, cell-based; settings: u-937, 4 h
[8] = Drug uptake in mitochondria of human U937 cells at 1 uM measured after 4 hrs using FITC-labeled compound by Hoechst and MitoTracker Deep Red dye-based confocal live cell microscopy; format: ADME; settings: u-937, 4 h
In short: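 Live U937 lymphoma cells given FITC-labelled peptide (1 μM) for 4 h. Nuclei stained with Hoechst and mitochondria with MitoTracker; colocalization imaged by confocal microscopy.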

[9] = Stability of the compound in DTT buffer at 50 uM and pH 7.2 measured after 1 to 17 hrs by mass spectra analysis; format: physicochemical; settings: pH 7.2, 50 µM
In short: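 Peptide held in 1 mM dithiothreitol over several hours to follow its integrity.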

[10] = biological target: T1, Bcl-2-related protein A1 (Homo sapiens); settings: 500 nM
[11] = biological target: T1, Bcl-2-related protein A1 (Homo sapiens); settings: 500 nM; remark: listed apart in the source

Row | Activity [1] | Stability [2] | IC50 [3] [nM] | Ki [3] [nM] | Activity [4] | Compound | also measured
1 | Active |  |  |  |  | CC[C@H](C)[C@H](NC(C)=O)C(=O)N[C@@H](CNC(=O)CCl)C(=O)N[C@H](C(=O)N[C@@H](C)C(=O)N[C@@H](CCC(N)=O)C(=O)N[C@@H](CCC(=O)O)C(=O)N[C@@H](CC(C)C)C(=O)N[C@@H](CCCNC(=N)N)C(=O)N[C@@]1(C)CCCC=CCCC[C@@](C)(C(=O)N[C@@H](Cc2ccccc2)C(=O)N[C@@H](CC(N)=O)C(=O)N[C@@H](C)C(=O)N[C@@H](Cc2ccc(O)cc2)C(=O)N[C@@H](Cc2ccc(O)cc2)C(=O)N[C@@H](C)C(=O)N[C@@H](CCCNC(=N)N)C(=O)N[C@@H](CCCNC(=N)N)C(N)=O)NC(=O)[C@H](CC(=O)O)NC(=O)CNC(=O)[C@H]([C@@H](C)CC)NC1=O)[C@@H](C)CC | 
2 |  | Stable | 110 | 32 | Active | CC[C@H](C)[C@H](NC(C)=O)C(=O)N[C@@H](Cc1c[nH]c2ccccc12)C(=O)N[C@H](C(=O)N[C@@H](C)C(=O)N[C@@H](CCC(N)=O)C(=O)N[C@@H](CCC(=O)O)C(=O)N[C@@H](CC(C)C)C(=O)N[C@@H](CCCNC(=N)N)C(=O)N[C@@]1(C)CCCC=CCCC[C@@](C)(C(=O)N[C@@H](Cc2ccccc2)C(=O)N[C@@H](CC(N)=O)C(=O)N[C@@H](C)C(=O)N[C@@H](Cc2ccc(O)cc2)C(=O)N[C@@H](Cc2ccc(O)cc2)C(=O)N[C@@H](C)C(=O)N[C@@H](CCCNC(=N)N)C(=O)N[C@@H](CCCNC(=N)N)C(N)=O)NC(=O)[C@H](CC(=O)O)NC(=O)CNC(=O)[C@H]([C@@H](C)CC)NC1=O)[C@@H](C)CC | inhibition [5]: Active; Activity [6]: Active
3 |  |  |  |  |  | C=CC(=O)NC[C@H](NC(=O)[C@@H](NC(=O)CCCCCNC(=O)c1cc(N=C=S)ccc1-c1c2ccc(=O)cc-2oc2cc(O)ccc12)[C@@H](C)CC)C(=O)N[C@H](C(=O)N[C@@H](C)C(=O)N[C@@H](CCC(N)=O)C(=O)N[C@@H](CCC(=O)O)C(=O)N[C@@H](CC(C)C)C(=O)N[C@@H](CCCNC(=N)N)C(=O)N[C@@]1(C)CCCC=CCCC[C@@](C)(C(=O)N[C@@H](Cc2ccccc2)C(=O)N[C@@H](CC(N)=O)C(=O)N[C@@H](C)C(=O)N[C@@H](Cc2ccc(O)cc2)C(=O)N[C@@H](Cc2ccc(O)cc2)C(=O)N[C@@H](C)C(=O)N[C@@H](CCCNC(=N)N)C(=O)N[C@@H](CCCNC(=N)N)C(N)=O)NC(=O)[C@H](CC(=O)O)NC(=O)CNC(=O)[C@H]([C@@H](C)CC)NC1=O)[C@@H](C)CC | Drug uptake [7]: Active; Drug uptake [8]: Active
4 |  | Stable | 8.5 | < 0.1 | Active | C=CC(=O)NC[C@H](NC(=O)[C@@H](NC(C)=O)[C@@H](C)CC)C(=O)N[C@H](C(=O)N[C@@H](C)C(=O)N[C@@H](CCC(N)=O)C(=O)N[C@@H](CCC(=O)O)C(=O)N[C@@H](CC(C)C)C(=O)N[C@@H](CCCNC(=N)N)C(=O)N[C@@]1(C)CCCC=CCCC[C@@](C)(C(=O)N[C@@H](Cc2ccccc2)C(=O)N[C@@H](CC(N)=O)C(=O)N[C@@H](C)C(=O)N[C@@H](Cc2ccc(O)cc2)C(=O)N[C@@H](Cc2ccc(O)cc2)C(=O)N[C@@H](C)C(=O)N[C@@H](CCCNC(=N)N)C(=O)N[C@@H](CCCNC(=N)N)C(N)=O)NC(=O)[C@H](CC(=O)O)NC(=O)CNC(=O)[C@H]([C@@H](C)CC)NC1=O)[C@@H](C)CC | Stability [9]: Stable; T1/2 [10]: 28 min; inhibition [11]: Active
5 | Active |  |  |  |  | C#CC(=O)NC[C@H](NC(=O)[C@@H](NC(C)=O)[C@@H](C)CC)C(=O)N[C@H](C(=O)N[C@@H](C)C(=O)N[C@@H](CCC(N)=O)C(=O)N[C@@H](CCC(=O)O)C(=O)N[C@@H](CC(C)C)C(=O)N[C@@H](CCCNC(=N)N)C(=O)N[C@@]1(C)CCCC=CCCC[C@@](C)(C(=O)N[C@@H](Cc2ccccc2)C(=O)N[C@@H](CC(N)=O)C(=O)N[C@@H](C)C(=O)N[C@@H](Cc2ccc(O)cc2)C(=O)N[C@@H](Cc2ccc(O)cc2)C(=O)N[C@@H](C)C(=O)N[C@@H](CCCNC(=N)N)C(=O)N[C@@H](CCCNC(=N)N)C(N)=O)NC(=O)[C@H](CC(=O)O)NC(=O)CNC(=O)[C@H]([C@@H](C)CC)NC1=O)[C@@H](C)CC | 
